# Hits are enriched below; roughly 2% of the tested compounds scored in any of these assays.
# Runt-SMMHC FRET = blocks binding of human RUNX1 Runt domain to CBFb-SMMHC; Q01196+Q13951; Cerulean-Runt/Venus-CBFb-SMMHC FRET ratio 530/480, 1 h; inhibition, % at 20 µM; 0.74% of 220,000 active;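 active = mean inhibition across duplicate retests at 20 µM reaching about 50%, limit read from the data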;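 note: 0% = DMSO wells and 100% = wells with excess untagged CBFb-SMMHC; inhibitors lower the FRET ratio by blocking Runt binding to CBFb-SMMHC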
# Target sequence (Q01196 whole entry, looked up, the tested form may be a part): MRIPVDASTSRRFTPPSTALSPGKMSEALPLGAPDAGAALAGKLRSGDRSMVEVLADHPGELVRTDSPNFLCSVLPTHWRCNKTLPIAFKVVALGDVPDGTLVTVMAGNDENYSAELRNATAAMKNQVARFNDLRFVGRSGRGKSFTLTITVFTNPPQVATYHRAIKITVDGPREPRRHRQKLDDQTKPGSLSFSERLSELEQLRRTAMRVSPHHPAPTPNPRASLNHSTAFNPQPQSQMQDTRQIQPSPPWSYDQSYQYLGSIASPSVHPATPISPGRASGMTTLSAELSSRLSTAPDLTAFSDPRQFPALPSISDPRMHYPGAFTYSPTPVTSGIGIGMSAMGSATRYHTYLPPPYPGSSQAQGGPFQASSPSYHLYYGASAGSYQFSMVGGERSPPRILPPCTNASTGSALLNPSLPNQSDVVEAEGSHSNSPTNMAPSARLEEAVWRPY
# Target sequence (Q13951 whole entry, looked up, the tested form may be a part): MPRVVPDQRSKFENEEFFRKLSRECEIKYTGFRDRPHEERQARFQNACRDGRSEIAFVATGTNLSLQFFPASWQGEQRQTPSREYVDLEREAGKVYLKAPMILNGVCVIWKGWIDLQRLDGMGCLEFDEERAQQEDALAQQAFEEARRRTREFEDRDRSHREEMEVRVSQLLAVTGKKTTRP
# Runt-CBFb FRET = blocks binding of human RUNX1 Runt domain to CBFb; Q01196+Q13951; Cerulean-Runt/Venus-CBFb FRET ratio 530/480, 1 h; inhibition, % at 20 µM; 0.46% of 220,000 active; AID 1496;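 active = inhibition over about 50% at 20 µM in the single-dose screen, limit read from the data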;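 note: 0% = DMSO wells and 100% = excess unlabeled CBFb competitor control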
#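 System: Cerulean-labeled Runt domain protein | Quantity: 100 nM of each labeled protein | Schedule: 1 h compound exposure, room temperature | Detection: Fluorescence energy transfer, 422 nm excitation, 530/480 nm emission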
# PKD1 inh = inhibitors of human PKD1 kinase; PKD1 kinase fluorescence polarization assay; inhibition, % (concentration not given with the values); Q15139; 0.056% of 200,000 active; AID 797
# MEX-5 binding = C. elegans MEX-5 TCR-2 RNA binding activity; MEX-5/FITC-TCR2 RNA binding, fluorescence polarization; hits give low values; activity score (negative = inhibition of binding), % at 10 µM; 0.38% of 300,000 active;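 active = inhibition past about -25% in most replicates, and total fluorescence under double the plate's negative control median, limit read from the data; inconclusive = replicates evenly split on the limit, or fluorescence at least double controls; inactive = too little inhibition in most replicates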;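 note: 0% = DMSO and -100% = 5 µM competing unlabeled TCR2 RNA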
# RanGTP-Imp inh = disruptors of Ran-importin-beta complex formation – biochemical, FRET, CFP-Ran, YFP-importin-beta, homogeneous, primary screen | 1.1% of 300,000 active | cell-free CFP-Ran/YFP-importin-beta FRET ratio | inhibition, % (no concentration beside the values);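 active = more than half of the replicate wells show a fall in the fluorescence ratio signal beyond about 16%, limit read from the data, passing the limit was not always enough; inconclusive = exactly half of the replicate wells pass the set limit; inactive = fewer than half of replicates pass the limit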;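 note: 0% = DMSO wells and 100% = Ran loaded with GDP instead of GTP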
# EBV gp42 block = EBV gp42 inhibition; Q1HVG2; Fluorescence polarization binding assay, mP read-out; inhibition, % (tested at 21.74 µM); 0.42% of 220,000 active; AID 1085
# PKD FP artifact = FP interference, PKD inhibitor counter-screen. shares compounds with PKD1 inh. PKD1 FP assay interference counter-screen, fluorescence polarization. inhibition, % at 10 µM. 85 tested, under 10 active. AID 1315; call rule not given here
# * marks the source's active call; other numbers are inactive results; i = inactive; ? = inconclusive; nt = not tested or not shown. Cut-off read from the data, not from the text of the source, unless noted: active = inhibition above about 50%; inactive = the rest.
SMILES,Runt-SMMHC FRET,Runt-CBFb FRET,PKD1 inh,MEX-5 binding,RanGTP-Imp inh,EBV gp42 block,PKD FP artifact
O=C/C(=C\Nc1ccc(Cl)cn1)c1nc2cc(Cl)ccc2o1,-40,-19,2,3,8,-47,nt
O=C(Nc1ccccc1Cl)ON=C1c2ccccc2-c2ccccc21,-1,0,61*,2,2,-23,-11
CCCNC(=O)CN(c1ccc(F)cc1)S(=O)(=O)c1ccc2c(c1)OCCO2,0,2,56*,5,4,4,-14
CCN1/C(=C/C(C)=O)Sc2ccc(OC)cc21,6,2,78*,0,0,-16,-14
O=C(CCc1ccccc1)Nc1ccc2c(c1)C(=O)OC2,nt,nt,nt,2,0,nt,nt
COc1ccc(C2C(C(=O)c3cccs3)=C(O)C(=O)N2c2nncs2)cc1 (stereo not drawn),103*,49,67*,-85*,-22,133*,34
CCOC(=O)N1CCN(c2cc(NCCC(=O)O)c3c4c(onc24)-c2ccccc2C3=O)CC1,6,6,56*,nt,nt,-4,14
COc1ccc(-c2c(C#N)c(SCC(N)=O)nc3c2CCCC3)cc1,-5,1,1,-2,5,-8,nt
CCOc1ccc2noc3c2c1C(=O)c1ccccc1-3,-6,2,97*,?,-387,-71,62*
Cc1ccc(NC(=O)COc2ccc(C(=O)c3ccccc3)cc2)c(O)c1,nt,nt,nt,-1,5,nt,nt
Fc1ccc(Nc2nc3ccccc3s2)cc1,-2,0,2,-2,3,-4,nt
COc1ccc(C)cc1N(CC(=O)NCCSCc1cccc(Cl)c1)S(C)(=O)=O,nt,nt,nt,4,1,nt,nt
O=C(Nc1ccsc1C(=O)NC1CC1)c1ccccc1,3,0,50*,1,-2,-10,-10
OCCNc1nc(Nc2ccc(Br)cc2)nc2ccccc12,8,10,-8,-1,4,56*,nt
Cc1cc(N=CC2=C(O)CC(C)(C)CC2=O)no1,3,0,60*,2,0,-11,-4
CC(=O)Nc1ccc2c(c1)c1ccccc1n2C(C)=O,-3,-1,59*,1,-2,-13,-13
O=C(Nc1cccc([N+](=O)[O-])c1)C12CC3CC(C1)CC(n1cnc([N+](=O)[O-])n1)(C3)C2,-6,-1,62*,1,1,2,0
CCOc1cccc(C2C(C(=O)c3ccc(C)o3)=C(O)C(=O)N2c2nccs2)c1 (stereo not drawn),-12,0,88*,-71*,-1,172*,71*
Cc1cccn2c(=O)c3cc(C(=O)O)n(C)c3nc12,28,12,-6,0,-1,-7,nt
Cc1nc(S/C(=C/c2ccc(-c3cc(Cl)ccc3C)o2)C(=O)O)n[nH]1,-91,-13,nt,-9,-13,2,nt
Cc1ccccc1NC(=O)OCc1ccccc1,nt,nt,nt,2,2,nt,nt
COc1ccc(C(=O)Nc2ccccc2C(=O)N2CCOCC2)cc1,nt,nt,nt,-3,1,nt,nt
O=C(NCc1nnc2c(C(F)(F)F)cc(Cl)cn12)c1cccnc1,nt,nt,nt,-3,2,nt,nt
COC(=O)/C(C#N)=C1/C=Cc2ccccc2N1C,-2,-2,3,0,0,-19,nt
O=C1c2ccccc2-c2onc3ccc(NCc4ccco4)c1c23,i,-156,60*,-77*,-278,130*,6
NC(=NCCc1c[nH]c2ccccc12)NS(=O)(=O)c1cc(F)ccc1F,3,-3,52*,1,1,4,-15
CCOC(=O)N1CCC(NS(=O)(=O)c2cc(Br)cc3c2N(C(=O)CC)CC3)CC1,2,-1,66*,1,-1,-13,-18
O=C(Nc1ccccc1)ON=C1c2ccccc2-c2ccccc21,76,4,51*,1,4,18,4
COc1cc(CN2CCN(C(=O)c3cccc4ccccc34)CC2)cc(OC)c1O,nt,nt,nt,-2,-2,nt,nt

# Compound activity deposited in PubChem by several laboratories.
